32 molecules from ChEMBL document CHEMBL3872208, “Synthesis and pharmacological characterization of novel N-(trans-4-(2-(4-(benzo[d]isothiazol-3-yl)piperazin-1-yl)ethyl)cyclohexyl)amides as potential multireceptor atypical antipsychotics” (Eur J Med Chem, 2016) can be followed below.

Experiment [1] addresses 5-hydroxytryptamine receptor 2A (Homo sapiens, UniProt P28223). Briefly: Displacement of [3H]ketanserin from recombinant human 5-HT2A receptor expressed in HEK293 cell membranes after 60 mins by scintillation counting method.
For experiment [2], the target named is T1, 5-hydroxytryptamine receptor 1A (Homo sapiens, UniProt P08908).
T1 sequence (P08908 whole entry): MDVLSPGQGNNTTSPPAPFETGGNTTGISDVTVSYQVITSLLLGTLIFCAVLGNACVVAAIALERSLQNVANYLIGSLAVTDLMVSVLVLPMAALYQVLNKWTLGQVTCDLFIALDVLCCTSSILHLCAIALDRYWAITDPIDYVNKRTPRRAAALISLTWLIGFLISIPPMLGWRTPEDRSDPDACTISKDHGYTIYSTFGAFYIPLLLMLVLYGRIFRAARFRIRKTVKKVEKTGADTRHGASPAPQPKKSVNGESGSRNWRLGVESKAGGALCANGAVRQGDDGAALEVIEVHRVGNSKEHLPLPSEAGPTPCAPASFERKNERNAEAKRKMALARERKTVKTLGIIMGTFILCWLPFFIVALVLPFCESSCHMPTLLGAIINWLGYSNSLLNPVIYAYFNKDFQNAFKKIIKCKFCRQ
Briefly: Displacement of [3H]8-OH-DPAT from recombinant human 5-HT1A receptor expressed in HEK293 cell membranes after 60 mins by scintillation counting method.

In a further experiment the target is D(2) dopamine receptor (Homo sapiens, UniProt P14416). Briefly: Displacement of [3H]spiperone from recombinant human D2L receptor expressed in CHO cell membranes after 60 mins by scintillation counting method.
The next experiment concerns the target D(3) dopamine receptor (Homo sapiens, UniProt P35462). As to the kind of experiment: Displacement of [3H]methyl-spiperone from recombinant human D3 receptor expressed in CHO cell membranes after 60 mins by scintillation counting method.
In the next experiment the test system is CHO. As to the kind of experiment: Selectivity ratio of Ki for displacement of [3H]spiperone from recombinant human D2L receptor expressed in CHO cell membranes to Ki for displacement of [3H]methyl-spiperone from recombinant human D3 receptor expressed in CHO cell membranes. The procedure, abridged:
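D2L binding: CHO membranes (16 µg protein) with 0.3 nM [3H]methyl-spiperone in 50 mM Tris-HCl pH 7.4, 120 mM NaCl, 10 mM MgCl2, 1 mM EDTA, with butaclamol for nonspecific binding. D3 binding: membranes (8 µg) with 0.3 nM [3H]methyl-spiperone in the same Tris buffer with 5 mM KCl, 5 mM MgCl2, 5 mM EDTA, with (+)butaclamol for nonspecific binding. Both run 60 min at 22 °C, then GF/B filtration. Ki by Cheng–Prusoff; ratio is D2 Ki/D3 Ki.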

Another experiment relates to Rattus norvegicus. Briefly: Antipsychotic activity in Sprague-Dawley rat assessed as inhibition of conditioned avoidance behavior at 1.0 to 2.0 mg/kg, ip administered as single dose measured after 1 hr. The experiment is classed as functional, organism-based. The procedure, abridged: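 Male SD rats (150–180 g, 6 per group) trained in automated shuttle-boxes; only rats exceeding 80% avoidance were used. Single i.p. dose of 1.0 or 2.0 mg/kg given 1 h before a 20-trial session. Read-out is percentage of avoidance (mean ± SEM, n = 6), compared with the vehicle group.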

SMILES strings stand for the structures. Calls of active or inactive are those of the source. The calls are words filed in the database; no cut-off is given here.

Sequence of D(2) dopamine receptor (P14416 whole entry): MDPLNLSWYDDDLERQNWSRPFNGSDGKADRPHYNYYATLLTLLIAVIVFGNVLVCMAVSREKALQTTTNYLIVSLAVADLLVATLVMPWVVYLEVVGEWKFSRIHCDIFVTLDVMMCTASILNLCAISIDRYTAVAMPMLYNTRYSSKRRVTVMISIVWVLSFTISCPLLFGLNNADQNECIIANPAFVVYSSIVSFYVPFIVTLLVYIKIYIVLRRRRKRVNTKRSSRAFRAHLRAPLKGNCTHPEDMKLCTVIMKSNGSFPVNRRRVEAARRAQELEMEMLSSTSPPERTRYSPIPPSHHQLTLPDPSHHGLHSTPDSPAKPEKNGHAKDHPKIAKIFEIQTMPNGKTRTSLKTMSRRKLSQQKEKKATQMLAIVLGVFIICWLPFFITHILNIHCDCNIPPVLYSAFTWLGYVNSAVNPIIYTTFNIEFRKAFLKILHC
Sequence of 5-hydroxytryptamine receptor 2A (P28223 whole entry): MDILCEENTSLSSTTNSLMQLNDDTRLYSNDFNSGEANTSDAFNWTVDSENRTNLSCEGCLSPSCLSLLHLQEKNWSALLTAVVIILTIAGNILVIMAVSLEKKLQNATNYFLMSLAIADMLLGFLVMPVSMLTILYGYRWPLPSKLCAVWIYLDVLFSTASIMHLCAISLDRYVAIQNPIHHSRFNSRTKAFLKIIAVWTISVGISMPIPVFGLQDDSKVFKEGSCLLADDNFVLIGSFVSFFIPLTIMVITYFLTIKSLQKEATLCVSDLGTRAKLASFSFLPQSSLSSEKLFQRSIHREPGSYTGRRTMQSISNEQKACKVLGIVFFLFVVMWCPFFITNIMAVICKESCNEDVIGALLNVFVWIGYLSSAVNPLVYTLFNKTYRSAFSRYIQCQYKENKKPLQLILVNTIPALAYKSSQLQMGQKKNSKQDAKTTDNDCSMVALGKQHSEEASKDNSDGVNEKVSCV
Sequence of D(3) dopamine receptor (P35462 whole entry): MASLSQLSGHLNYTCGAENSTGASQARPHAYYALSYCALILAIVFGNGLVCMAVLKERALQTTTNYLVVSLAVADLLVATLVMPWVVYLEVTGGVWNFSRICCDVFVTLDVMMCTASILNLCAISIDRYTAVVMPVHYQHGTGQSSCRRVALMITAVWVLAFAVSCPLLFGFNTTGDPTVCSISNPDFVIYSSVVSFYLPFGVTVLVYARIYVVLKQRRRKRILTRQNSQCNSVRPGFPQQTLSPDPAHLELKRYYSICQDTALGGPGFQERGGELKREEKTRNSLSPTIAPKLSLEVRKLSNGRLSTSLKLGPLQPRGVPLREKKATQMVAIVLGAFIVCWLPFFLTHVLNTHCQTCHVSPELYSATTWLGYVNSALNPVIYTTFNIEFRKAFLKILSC

For the molecule `O=C(c1ccco1)N1CCC(CCN2CCN(c3nsc4ccccc34)CC2)CC1`, the Ki in experiment [1] stood at 2.2 nM; in experiment [2], 0.72 nM; on D(2) dopamine receptor, 15 nM; on D(3) dopamine receptor, 7.3 nM. The Ratio Ki in the experiment with CHO is 2.2.
For `O=C(N[C@H]1CC[C@H](CCN2CCN(c3nsc4ccccc34)CC2)CC1)N1CCOCC1`, in that order: 3.2 nM, 15 nM, 2.2 nM, 1.6 nM and 1.38.
With `CS(=O)(=O)N[C@H]1CC[C@H](CCN2CCN(c3nsc4ccccc34)CC2)CC1`, the Ki amounted to 0.28 nM in experiment [1], 1.3 nM in experiment [2], 8.9 nM at D(2) dopamine receptor and 0.095 nM at D(3) dopamine receptor. In the experiment on CHO, the Ratio Ki worked out at 93.7.
For `O=S(=O)(N[C@H]1CC[C@H](CCN2CCN(c3nsc4ccccc34)CC2)CC1)c1cccnc1`, in that order: 8.1 nM, 11 nM, 0.35 nM, 0.058 nM and 6.03.
For the molecule `CCN(C)C(=O)N[C@H]1CC[C@H](CCN2CCN(c3nsc4ccccc34)CC2)CC1`, the Ki in experiment [1] was determined as 0.5 nM; in experiment [2], 1.4 nM; at D(2) dopamine receptor it was 0.51 nM; at D(3) dopamine receptor it was 0.78 nM. Besides, the Ratio Ki in the experiment on CHO turned out to be 0.65.
The corresponding values for `Cc1ccc(S(=O)(=O)N[C@H]2CC[C@H](CCN3CCN(c4nsc5ccccc45)CC3)CC2)cc1` are 0.26 nM, 3.9 nM, 0.42 nM, 0.062 nM and 6.77.
For `CN(C)C(=O)N[C@H]1CC[C@H](CCN2CCN(c3nsc4ccccc34)CC2)CC1`, in that order: 0.6 nM, 1.2 nM, 0.53 nM, 0.4 nM and 1.33.
For `O=C(N[C@H]1CC[C@@H](CCN2CCN(c3nsc4ccccc34)CC2)CC1)c1ccco1`, in that order: 0.19 nM, 2.2 nM, 6.3 nM, 2.3 nM and 2.74.
With `CCCS(=O)(=O)N[C@H]1CC[C@H](CCN2CCN(c3nsc4ccccc34)CC2)CC1`, the inhibition constant (Ki) came out at 0.34 nM in experiment [1], 1.1 nM in experiment [2], 1.9 nM on D(2) dopamine receptor and 0.22 nM at D(3) dopamine receptor. In addition, the Ratio Ki in the experiment with CHO was found to be 8.64.
The corresponding values for `CC(=O)N[C@H]1CC[C@H](CCN2CCN(c3nsc4ccccc34)CC2)CC1` are 5.8 nM, 0.69 nM, 25 nM, 0.16 nM and 156.
For the molecule `CCC(=O)N[C@H]1CC[C@H](CCN2CCN(c3nsc4ccccc34)CC2)CC1`, the inhibitory constant (Ki) in experiment [1] came to 1.1 nM; in experiment [2], 1.5 nM; on D(2) dopamine receptor, 18 nM; on D(3) dopamine receptor, 0.052 nM. The Ratio Ki in the experiment on CHO stood at 346.
For `O=C(N[C@H]1CC[C@H](CCN2CCN(c3nsc4ccccc34)CC2)CC1)c1cccnc1`, in that order: 0.29 nM, 2.1 nM, 0.85 nM, 0.09 nM and 9.44.
For `O=C(N[C@H]1CC[C@H](CCN2CCN(c3nsc4ccccc34)CC2)CC1)c1ccccc1`, in that order: 0.24 nM, 1.7 nM, 0.33 nM, 0.047 nM and 7.02.
Take `O=C(N[C@H]1CC[C@H](CCN2CCN(c3nsc4ccccc34)CC2)CC1)C(F)(F)F`: the Ki in experiment [1] was found to be 0.63 nM; in experiment [2] it was 1.1 nM; on D(2) dopamine receptor, 1.7 nM; at D(3) dopamine receptor, 0.27 nM. Also, the Ratio Ki in the experiment with CHO came to 6.3.
In the case of `O=S(=O)(N[C@H]1CC[C@H](CCN2CCN(c3nsc4ccccc34)CC2)CC1)c1cccs1`, the inhibition entry in the experiment with Rattus norvegicus was “Active”. Also, in experiment [2], the inhibition constant (Ki) worked out at 1.1 nM.
Regarding `CN(C(=O)N[C@H]1CC[C@H](CCN2CCN(c3nsc4ccccc34)CC2)CC1)c1ccccc1`, the Ki in experiment [2] is 5.2 nM; at D(3) dopamine receptor, 1.2 nM.
Take `CCCC(=O)N[C@H]1CC[C@H](CCN2CCN(c3nsc4ccccc34)CC2)CC1`: the Ki in experiment [1] is 0.87 nM; in experiment [2], 2.1 nM; on D(2) dopamine receptor, 2.8 nM; on D(3) dopamine receptor it was 0.14 nM. For the same molecule, the Ratio Ki with CHO is 20.
The corresponding values for `O=C(N[C@H]1CC[C@H](CCN2CCN(c3nsc4ccccc34)CC2)CC1)C1CCCCC1` are 0.36 nM, 5.6 nM, 0.94 nM, 0.19 nM and 4.95.
The corresponding values for `CN([C@H]1CC[C@H](CCN2CCN(c3nsc4ccccc34)CC2)CC1)S(=O)(=O)c1cccs1` are 1.2 nM, 2.9 nM, 0.3 nM, 0.046 nM and 6.52.
As for `O=C(NCc1ccccc1)N[C@H]1CC[C@H](CCN2CCN(c3nsc4ccccc34)CC2)CC1`, the Ki in experiment [1] was 0.91 nM; in experiment [2], 5.3 nM; at D(2) dopamine receptor, 1.4 nM; on D(3) dopamine receptor it was 0.18 nM. Besides, in the experiment with CHO, the Ratio Ki was 7.78.
With `O=C(N[C@H]1CC[C@H](CCN2CCN(c3nsc4ccccc34)CC2)CC1)c1ccc[nH]1`, the Ratio Ki with CHO amounted to 0.68.
Regarding `N[C@H]1CC[C@H](CCN2CCN(c3nsc4ccccc34)CC2)CC1`, the Ki came to 0.21 nM in experiment [1], 7.2 nM in experiment [2], 4.6 nM at D(2) dopamine receptor and 9.6 nM on D(3) dopamine receptor. Also, the Ratio Ki in the experiment with CHO was 0.48.
The corresponding values for `CCOC(=O)N1CCC(CCN2CCN(c3nsc4ccccc34)CC2)CC1` are 3.3 nM, 1.3 nM, 10 nM, 8.7 nM and 1.15.
For `CCOC(=O)N[C@H]1CC[C@@H](CCN2CCN(c3nsc4ccccc34)CC2)CC1`, in that order: 0.18 nM, 0.57 nM, 4 nM, 2 nM and 2.
For `O=C(Nc1cccnc1)N[C@H]1CC[C@H](CCN2CCN(c3nsc4ccccc34)CC2)CC1`, in that order: 0.14 nM, 12 nM, 0.51 nM, 0.055 nM and 9.27.
Take `O=C(N[C@H]1CC[C@H](CCN2CCN(c3nsc4cc([N+](=O)[O-])ccc34)CC2)CC1)c1ccco1`: the Ki turned out to be 1.8 nM in experiment [1], 39 nM in experiment [2], 26 nM at D(2) dopamine receptor and 0.24 nM at D(3) dopamine receptor. The Ratio Ki in the experiment on CHO came out at 108.
With `O=C(NC[C@H]1CC[C@H](CN2CCN(c3nsc4ccccc34)CC2)CC1)c1ccco1`, the Ki in experiment [1] stood at 16 nM; in experiment [2] it was 5.3 nM; on D(2) dopamine receptor it was 8.9 nM; on D(3) dopamine receptor, 1 nM. Moreover, in the experiment on CHO, the Ratio Ki was found to be 8.9.
With `Nc1ccc2c(N3CCN(CC[C@H]4CC[C@H](NC(=O)c5ccco5)CC4)CC3)nsc2c1`, the inhibition constant Ki stood at 4.3 nM in experiment [1], 33 nM in experiment [2], 14 nM on D(2) dopamine receptor and 1.1 nM on D(3) dopamine receptor. Further, the Ratio Ki in the experiment with CHO was 12.7.
`O=C(N[C@H]1CC[C@H](CCN2CCN(c3nsc4ccccc34)CC2)CC1)C1CC1`: the Ki in experiment [1] came to 0.35 nM; in experiment [2], 0.92 nM; on D(2) dopamine receptor it was 0.85 nM; at D(3) dopamine receptor, 0.21 nM. For the same molecule, the Ratio Ki in the experiment with CHO worked out at 4.05.
For `COCC(=O)N[C@H]1CC[C@H](CCN2CCN(c3nsc4ccccc34)CC2)CC1`, the Ki worked out at 0.24 nM in experiment [1], 3 nM in experiment [2], 9.6 nM on D(2) dopamine receptor and 0.31 nM at D(3) dopamine receptor. Moreover, the Ratio Ki with CHO is 31.
The corresponding values for `O=C(N[C@H]1CC[C@H](CCN2CCN(c3nsc4ccccc34)CC2)CC1)c1cccs1` are 0.15 nM, 1.1 nM, 0.19 nM, 0.056 nM and 3.4.
The corresponding values for `CC(C)N(C(=O)N[C@H]1CC[C@H](CCN2CCN(c3nsc4ccccc34)CC2)CC1)C(C)C` are 0.38 nM, 2.3 nM, 0.72 nM, 1.4 nM and 0.51.
